Calls of active or inactive are those of the source. No cut-off for these calls is given here.
What was measured:
[1] = Chromatographic hydrophobicity index in acetonitrile solution under isocratic conditions at pH 6.8; format: physicochemical
In short: (§1)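 RP-HPLC on a C18 column at 35 °C, 0.7 mL/min. Mobile phase was CH3CN or CH3OH with 50 mM aq ammonium formate (pH 6.8). […], with t0 from uracil and tR measured in duplicate. Six isocratic compositions were chosen so that −1.5 < log k < 0.6, and the index was derived from the linear log k versus organic-fraction relation.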

[2] = Chromatographic hydrophobicity index in methanol solution under isocratic conditions at pH 6.8; format: physicochemical; in short: as §1
[3] = system: PAM212; assay: Phototoxicity against mouse PAM212 cells assessed as cell viability at 0.1 mM after 4 hrs irradiated with 2.5 J/cm2 blue light by MTT assay relative to control; format: functional; settings: PAM212, light or radiation study, read-out: Activity
In short: (§2)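 PAM212 cells were seeded about 5 × 10^4/well, grown 48 h, PBS-washed and incubated 4 h with drug at 0.01, 0.1 or 1 mM. Blue light (peak 420 nm) was delivered at 2.5 J/cm², although the methods section states 1.25 J/cm². Medium was then replaced and cells kept 24 h. MTT 1 mg/mL for 3 h, DMSO, A570; survival as % of non-irradiated drug-treated controls.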

[4] = system: PAM212; assay: Drug uptake in mouse PAM212 cells assessed as PpIX production per mg of protein at 0.1 mM after 4 hrs; format: ADME, cell-based; settings: pam212, 4 h, 100 µM
In short: (§3)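 Cells (PAM212; A549 in F12K; Caco-2 in EMEM, 37 °C, 5% CO2) were seeded in 100 mm dishes and grown 48 h at 37 °C. After PBS washing they were incubated 4 h at 37 °C with 0.1 or 1 mM drug, washed, lysed 15 min and scraped, then centrifuged at 1800 g for 10 min. Supernatant PpIX was read by fluorescence (410/635 nm) against a PpIX standard curve and normalized to protein by BCA.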

[5] = system: PAM212; assay: Cytotoxicity against mouse PAM212 cells after 24 hrs in absence of 2.5 J/cm2 blue light by MTT assay; format: functional, cell-based
In short: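 Dark toxicity. PAM212 keratinocytes (RPMI-1640, 10% FCS) were seeded about 5 × 10^4 cells/well and grown 48 h, PBS-washed, then given drug for 4 h without irradiation. Medium was replaced and cells were kept a further 24 h. MTT 1 mg/mL for 3 h, formazan dissolved in DMSO, absorbance at 570 nm.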

[6] = system: PAM212; assay: Drug uptake in mouse PAM212 cells assessed as intracellular 5-aminolaevulinic acid level per mg of protein at 0.1 mM after 4 hrs; format: ADME, cell-based; settings: pam212, 4 h, 100 µM
[7] = system: PAM212; assay: Drug uptake in mouse PAM212 cells assessed as enhanced PpIX fluorescence at 0.1 mM after 6 hrs; format: ADME, cell-based; settings: pam212, 6 h, 100 µM
In short: (§4)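 PAM212 cells were seeded 5 × 10^4/well, grown 48 h, PBS-washed and incubated with drug at 0.01 or 0.1 mM in serum-free medium for 4 or 6 h. Untreated wells gave background and ALA wells served as reference. Well fluorescence: excitation 410 nm, emission 635 nm, scans 600–750 nm. Mean intensity (arbitrary units) after control subtraction, calibrated against rhodamine B.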

[8] = system: PAM212; assay: Drug uptake in mouse PAM212 cells assessed as enhanced PpIX fluorescence at 0.1 mM after 4 hrs; format: ADME, cell-based; settings: pam212, 4 h, 100 µM; in short: as §4
[9] = system: PAM212; assay: Drug uptake in mouse PAM212 cells assessed as PpIX production per mg of protein at 1 mM after 4 hrs; format: ADME, cell-based; settings: pam212, 4 h, 1000 µM; in short: as §3
[10] = system: PAM212; assay: Drug uptake in mouse PAM212 cells assessed as intracellular 5-aminolaevulinic acid level per mg of protein at 1 mM after 4 hrs; format: ADME, cell-based; settings: pam212, 4 h, 1000 µM
[11] = system: PAM212; assay: Drug uptake in mouse PAM212 cells assessed as enhanced PpIX fluorescence at 0.01 mM after 4 hrs; format: ADME, cell-based; settings: pam212, 4 h, 10 µM; in short: as §4
[12] = system: PAM212; assay: Drug uptake in mouse PAM212 cells assessed as enhanced PpIX fluorescence at 0.01 mM after 6 hrs; format: ADME, cell-based; settings: pam212, 6 h, 10 µM; in short: as §4
[13] = system: PAM212; assay: Phototoxicity against mouse PAM212 cells assessed as cell viability at 0.01 mM after 4 hrs irradiated with 2.5 J/cm2 blue light by MTT assay relative to control; format: functional, cell-based; in short: as §2
[14] = system: A549; assay: Drug uptake in human A549 cells assessed as PpIX production per mg of protein at 0.1 mM after 4 hrs; format: ADME, cell-based; settings: a549, 4 h, 100 µM; in short: as §3
[15] = system: Caco-2; assay: Drug uptake in human Caco-2 cells assessed as intracellular 5-aminolaevulinic acid level per mg of protein at 1 mM after 4 hrs; format: ADME, cell-based; settings: caco-2, 4 h, 1000 µM
[16] = system: Caco-2; assay: Drug uptake in human Caco-2 cells assessed as PpIX production per mg of protein at 1 mM after 4 hrs; format: ADME, cell-based; settings: caco-2, 4 h, 1000 µM; in short: as §3
[17] = system: A549; assay: Drug uptake in human A549 cells assessed as intracellular 5-aminolaevulinic acid level per mg of protein at 0.1 mM after 4 hrs; format: ADME, cell-based; settings: a549, 4 h, 100 µM

Structure (SMILES)	CHI [1]	CHI [2]	viability at 100 µM [3] [%]	Drug uptake [4] [ng/mg]	Activity [5]	Drug uptake [6] [µg/mg]	Drug uptake [7]	Drug uptake [8]	Drug uptake [9] [ng/mg]	Drug uptake [10] [µg/mg]	Drug uptake [11]	Drug uptake [12]	Activity [13]	Drug uptake [14] [ng/mg]	Drug uptake [15] [µg/mg]	Drug uptake [16] [ng/mg]	Drug uptake [17] [µg/mg]
COC(=O)CCC(=O)CNC(=O)[C@@H](Cc1c[nH]c2ccccc12)NC(C)=O	37.32	22.08															
COC(=O)CCC(=O)CNC(=O)[C@H](CCC(=O)O)NC(C)=O	23.14	35.01	3	165	inactive	1.2	Active	Active	276	5.04							
CC(=O)N[C@@H](Cc1ccccc1)C(=O)NCC(=O)CCC(=O)O[C@@H]1C[C@H](C)CCC1C(C)C (stereo partly drawn)	53.22	110.53						Active			Active						
COC(=O)CCC(=O)CNC(=O)[C@@H](NC(C)=O)C(C)C	25.64	41.6						Active									
COC(=O)CCC(=O)CNC(=O)[C@H](CO)NC(C)=O	14.61	36.43		33.9		0.5			222	2.17							
COC(=O)CCC(=O)CNC(=O)[C@H](CCSC)NC(C)=O	28.89	41.4	3	315	inactive	3.28	Active	Active	295	13.2	Active	Active	Active				
COC(=O)CCC(=O)CNC(=O)[C@H](C)NC(C)=O	14.18	17.08	3	10.9	inactive	0.88		Active	12.9	3.93	Active	Active					
COC(=O)CCC(=O)CNC(=O)[C@H](Cc1ccc(O)cc1)NC(C)=O	34.14	40.73															
NCC(=O)CCC(=O)O [AMINOLEVULINIC ACID]			11	108		0.81			310	3.41			inactive	39.9	2.66	603	0.08
COC(=O)CCC(=O)CNC(=O)[C@H](CC(=O)O)NC(C)=O	19.62	24.27		19.1		0.41			20.2	1.94							
CCOC(=O)CCC(=O)CNC(=O)[C@H](Cc1ccccc1)NC(C)=O	44.01	57.58						Active			Active						
COC(=O)CCC(=O)CNC(=O)[C@@H](CC(C)C)NC(C)=O	33.89	50.76															
COC(=O)CCC(=O)CNC(=O)[C@H]1CCCN1C(C)=O	18.7	27.34															
COC(=O)CCC(=O)CNC(=O)CNC(C)=O	10.31	18.77															
COC(=O)CCC(=O)CNC(=O)[C@H](NC(C)=O)C(C)C	24.74	40.76															
COCCOCCOC(=O)CCC(=O)CNC(=O)[C@H](Cc1ccccc1)NC(C)=O	38.88	58.35						Active			Active						
CCCCCCOC(=O)CCC(=O)CNC(=O)[C@H](Cc1ccccc1)NC(C)=O	56.64	97.31	3	284		4.14		Active	247	18.9	Active		Active	10.1	14.8	480	1.63
COC(=O)CCC(=O)CNC(=O)[C@H](CC(C)C)NC(C)=O	36.67	50.92	3	276	inactive	2.8	Active	Active	290	12.2	Active	Active		5.91	6.54	612	0.2
COC(=O)CCC(=O)CNC(=O)[C@H](Cc1c[nH]c2ccccc12)NC(C)=O	37.35	22.08		26.6		2.41			38.9	10.3				-0.02	8.35	-5.9	0.23
COC(=O)CCC(=O)CNC(=O)[C@H](CCCCN)NC(C)=O	8.48	13.61		13.2		0.68			20.2	3.06							
COC(=O)CCC(=O)CNC(=O)[C@@H](C)NC(C)=O	17.3	17.3															
COC(=O)CCC(=O)CNC(=O)[C@H](Cc1cnc[nH]1)NC(C)=O	15.59	28.89															
COCCOC(=O)CCC(=O)CNC(=O)[C@H](Cc1ccccc1)NC(C)=O	38.26	79.03						Active			Active						
COC(=O)CCC(=O)CNC(=O)[C@@H]1CCCN1C(C)=O	18.69	27.47															
COC(=O)CCC(=O)CNC(=O)[C@@H](Cc1ccccc1)NC(C)=O	37.71	52.62		4.57		1.07			-2.99	4.35							
COC(=O)CCC(=O)CNC(=O)[C@H](Cc1ccccc1)NC(C)=O	34.71	52.96	3	313	inactive	2.9	Active	Active	295	13.7	Active	Active	Active	4.42	11.9	594	0.38
CC[C@H](C)[C@H](NC(C)=O)C(=O)NCC(=O)CCC(=O)OC	37.14	46.91		40.2		1.64			22.3	7.1							

From ChEMBL document CHEMBL1137010, “Improved peptide prodrugs of 5-ALA for PDT: rationalization of cellular accumulation and protoporphyrin IX production by direct determination of cellular prodrug uptake and prodrug metabolization” (J Med Chem, 2009)
